Laboratory results published in ChEMBL document CHEMBL4041511, “Synthesis of coumaperine derivatives: Their NF-κB inhibitory effect, inhibition of cell migration and their cytotoxic activity” (Eur J Med Chem, 2017).
In brackets after ≈: the same amount, converted by molar mass. Activity calls are given as the source filed them. No cut-off for these calls is given here.

Assays:
L-428 [1] = assay: Inhibition of NFkappaB p65 subunit expression in cytosolic fractions of human L428 cells after 2 hrs by Western method; assay type: functional, cell-based
Summary of the method: (§1)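 10 x 10^6 L428 cells per sample exposed 2 h to various concentrations or DMSO. Cytosolic and nuclear fractions prepared by hypotonic lysis, needle shearing and high-salt nuclear extraction. 40 µg protein (Bradford) run on 10% SDS-PAGE, immunoblotted for p50, p65, RelB; β-actin and Lamin B loading controls; ECL detection. At least three independent experiments.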

L-428 [2] = assay: Inhibition of RelB protein expression in nuclear fractions of human L428 cells at 5 to 30 ug/ml after 2 hrs by Western method; assay type: functional, cell-based; summary of the method: as §1
Homo sapiens [3] = species: Homo sapiens; assay: Inhibition of NF-kappaB in human L428 cells at 50 ug/ml after 2 hrs by luciferase reporter gene assay relative to control; assay type: cell-based
Summary of the method: (§2)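 L428 cells stably carrying NF-κB-luciferase reporter (kept in 500 µg/ml G418), 10⁶ per well in 1 ml medium with DMSO solvent and compound (10-50 μg/ml) for 2 h, triplicate wells. Lysates assayed for luciferase, luminescence normalized to Bradford protein. Solvent control = 100%; Nuphar extract positive control; mean and SD of three independent experiments.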

L-428 [4] = assay: Inhibition of NFkappaB p50 subunit expression in cytosolic fractions of human L428 cells after 2 hrs by Western method; assay type: functional, cell-based; summary of the method: as §1
Homo sapiens [5] = species: Homo sapiens; assay: Inhibition of NFkappaB p50 subunit in human L428 cells assessed as depletion of […] subunit from nucleus after 2 hrs by DAPI staining based confocal microscopic method; assay type: cell-based
Summary of the method: (§3)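 L428 cells incubated 2 h at 37 °C with compound at 10 or 30 μg/ml, cytocentrifuged (900 rpm, 5 min), fixed in 8% formalin 20 min. Separate staining with anti-p65 or anti-p50 plus fluorescent secondary antibodies; nuclei stained with DAPI. Nuclear localization imaged by confocal microscopy.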

A549 [6] = assay: Anti-migratory activity against human A549 cells assessed as reduction in wound closure at 5 ug/ml after 48 hrs by wound scratch assay; assay type: functional, cell-based
Summary of the method: (§4)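 A549 cells seeded in 6-well plates without compound; after monolayer formed (24 h), compound or DMSO vehicle added and monolayer scratched. Wound closure recorded after 48 h; concentrations 2-10 μg/ml. Representative of three independent experiments.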

A549 [7] = assay: Cytotoxicity against human A549 cells assessed as reduction in cell viability after 48 hrs by XTT assay; assay type: functional, cell-based; conditions: A549, 48 h
Summary of the method: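 A549 cells (DMEM, 10% heat-inactivated FBS, L-glutamine, Pen-Strep), 3 x 10^4 per well, left 24 h to form monolayer, then exposed to graded concentrations for 48 h in triplicate. XTT added, further 4 h at 37 °C, absorbance at 450 nm. Untreated control = 100% survival; mean and SD of three independent experiments.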

[8] = target: Transcription factor p65 (Homo sapiens) (UniProt Q04206); assay: Inhibition of NFkappaB p65 subunit in human L428 cells assessed as depletion of p65 subunit from nucleus after 2 hrs by DAPI staining based confocal microscopic method; assay type: cell-based; summary of the method: as §3
Sequence of Transcription factor p65 (Homo sapiens) (Q04206 whole entry): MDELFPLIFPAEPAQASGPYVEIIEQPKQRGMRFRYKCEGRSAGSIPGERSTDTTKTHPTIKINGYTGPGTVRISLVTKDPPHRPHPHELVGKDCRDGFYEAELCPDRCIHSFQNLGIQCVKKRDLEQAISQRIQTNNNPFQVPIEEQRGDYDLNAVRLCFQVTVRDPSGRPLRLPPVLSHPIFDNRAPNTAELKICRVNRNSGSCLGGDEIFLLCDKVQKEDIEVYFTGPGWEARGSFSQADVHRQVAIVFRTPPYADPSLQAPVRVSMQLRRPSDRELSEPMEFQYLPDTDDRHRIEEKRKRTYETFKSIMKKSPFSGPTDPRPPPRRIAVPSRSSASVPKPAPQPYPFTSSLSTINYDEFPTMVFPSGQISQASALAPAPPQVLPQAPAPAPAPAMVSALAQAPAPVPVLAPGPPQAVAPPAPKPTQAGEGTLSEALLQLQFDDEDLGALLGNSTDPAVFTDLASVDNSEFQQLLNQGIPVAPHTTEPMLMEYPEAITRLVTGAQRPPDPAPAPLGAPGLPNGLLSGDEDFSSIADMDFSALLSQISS

L-428 [9] = assay: Inhibition of RelB protein expression in cytosolic fractions of human L428 cells at 5 to 30 ug/ml after 2 hrs by Western method; assay type: functional, cell-based; summary of the method: as §1
L-428 [10] = assay: Cytotoxicity against human L428 cells assessed as reduction in cell viability after 48 hrs by XTT assay; assay type: functional, cell-based; conditions: for IC50: L-428, 48 h
Summary of the method: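 L428 Hodgkin's lymphoma cells (RPMI 1640; lack IκBα, constitutive NF-κB), 3 x 10^4 per well in 200 µl, treated with graded concentrations for 48 h at 37 °C in triplicate. XTT added for 4 h at 37 °C, absorbance read at 450 nm. Control = 100% survival; mean and SD of three independent experiments.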

L-428 [11] = assay: Inhibition of NFkappaB p65 subunit expression in nuclear fractions of human L428 cells after 2 hrs by Western method; assay type: functional, cell-based; summary of the method: as §1
Homo sapiens [12] = species: Homo sapiens; assay: Inhibition of NF-kappaB in human L428 cells at 40 ug/ml after 2 hrs by luciferase reporter gene assay relative to control; assay type: cell-based; summary of the method: as §2
Homo sapiens [13] = species: Homo sapiens; assay: Inhibition of NF-kappaB in human L428 cells after 2 hrs by luciferase reporter gene assay; assay type: cell-based; summary of the method: as §2
Homo sapiens [14] = species: Homo sapiens; assay: Inhibition of NF-kappaB in human L428 cells at 20 ug/ml after 2 hrs by luciferase reporter gene assay relative to control; assay type: cell-based; summary of the method: as §2
Homo sapiens [15] = species: Homo sapiens; assay: Inhibition of NF-kappaB in human L428 cells at 10 ug/ml after 2 hrs by luciferase reporter gene assay relative to control; assay type: cell-based; summary of the method: as §2
Homo sapiens [16] = species: Homo sapiens; assay: Inhibition of NF-kappaB in human L428 cells at 30 ug/ml after 2 hrs by luciferase reporter gene assay relative to control; assay type: cell-based; summary of the method: as §2
L-428 [17] = assay: Inhibition of NFkappaB p50 subunit expression in nuclear fractions of human L428 cells after 2 hrs by Western method; assay type: functional, cell-based; summary of the method: as §1
Homo sapiens [18] = species: Homo sapiens; assay: Inhibition of IL-1beta-induced NFkappaB activation in human OA chondrocytes at 100 ug/ml after 24 hrs by luciferase reporter gene assay relative to control; assay type: cell-based
Mus musculus = species: Mus musculus; assay: Inhibition of LPS-induced NFkappaB activation in mouse RAW264.7 cells at 100 ug/ml after 24 hrs by luciferase reporter gene assay relative to control; assay type: cell-based
L-428 [19] = assay: Inhibition of RelB protein expression in cytosolic fractions of human L428 cells at 10 to 40 ug/ml after 2 hrs by Western method; assay type: functional, cell-based; summary of the method: as §1
L-428 [20] = assay: Inhibition of RelB protein expression in nuclear fractions of human L428 cells at 10 to 40 ug/ml after 2 hrs by Western method; assay type: functional, cell-based; summary of the method: as §1
L-428 [21] = assay: Inhibition of NFkappaB p65 subunit expression in cytosolic fractions of human L428 cells at 10 to 40 ug/ml after 2 hrs by Western method; assay type: functional, cell-based; summary of the method: as §1
L-428 [22] = assay: Inhibition of NFkappaB p65 subunit expression in nuclear fractions of human L428 cells at 10 to 40 ug/ml after 2 hrs by Western method; assay type: functional, cell-based; summary of the method: as §1
L-428 [23] = assay: Inhibition of NFkappaB p50 subunit expression in cytosolic fractions of human L428 cells at 10 to 40 ug/ml after 2 hrs by Western method; assay type: functional, cell-based; summary of the method: as §1
A549 [24] = assay: Anti-migratory activity against human A549 cells assessed as reduction in wound closure at 10 ug/ml after 48 hrs by wound scratch assay; assay type: functional, cell-based; summary of the method: as §4
L-428 [25] = assay: Inhibition of NFkappaB p50 subunit expression in nuclear fractions of human L428 cells at 10 to 40 ug/ml after 2 hrs by Western method; assay type: functional, cell-based; summary of the method: as §1

SMILES | inhibition (Homo sapiens [3]) [%] | inhibition (Homo sapiens [12]) [%] | inhibition (Homo sapiens [13]) | inhibition (Homo sapiens [14]) [%] | inhibition (Homo sapiens [15]) [%] | inhibition (Homo sapiens [16]) [%] | further results
O=C(/C=C/C=C/c1ccccc1)N1CCCCC1 | 88.2 | 85.9 | Dose-dependent effect | 73.9 | 71.9 | 82.2 | inhibition (L-428 [1]): Dose-dependent effect; inhibition (L-428 [2]): inactive; inhibition (L-428 [4]): Dose-dependent effect; inhibition (Homo sapiens [5]): Dose-dependent effect; Activity (A549 [6]): Active; IC50 (A549 [7]): 57.1 µg/mL (≈ 237 µM); inhibition [8]: Dose-dependent effect; inhibition (L-428 [9]): inactive; Activity (L-428 [10]): Dose-dependent effect; IC50 (L-428 [10]): 43.2 µg/mL (≈ 179 µM); inhibition (L-428 [11]): Dose-dependent effect; inhibition (L-428 [17]): Dose-dependent effect
O=C(/C=C/C=C/c1ccc2c(c1)OCO2)N1CCCCC1 | 90.2 | 86.6 | Dose-dependent effect | 67.5 | 67.3 | 85.1 | inhibition (Homo sapiens [18]): 90%; inhibition (Mus musculus): 75%
COc1cc(/C=C/C=C/C(=O)N2CCCCC2)cc(OC)c1OC | 59.8 | 56.9 | Dose-dependent effect | 44.6 | 34.1 | 53.1 | 
COc1ccc(/C=C/C=C/C(=O)N2CCCCC2)c(OC)c1OC | 62.9 | 59.8 | Dose-dependent effect | 52.9 | 39.2 | 59.2 | 
COc1ccc(/C=C/C=C/C(=O)N2CCCCC2)cc1 | 89.9 | 86.9 | Dose-dependent effect | 76.3 | 69.7 | 77.2 | inhibition (L-428 [19]): inactive; inhibition (L-428 [1]): Dose-dependent effect; inhibition (L-428 [4]): Dose-dependent effect; inhibition (Homo sapiens [5]): Dose-dependent effect; Activity (A549 [6]): Active; IC50 (A549 [7]): 63.2 µg/mL (≈ 233 µM); inhibition [8]: Dose-dependent effect; Activity (L-428 [10]): Dose-dependent effect; IC50 (L-428 [10]): 16.8 µg/mL (≈ 62.1 µM); inhibition (L-428 [11]): Dose-dependent effect; inhibition (L-428 [17]): Dose-dependent effect; inhibition (L-428 [20]): inactive
O=C(/C=C/C=C/c1ccc(O)cc1)N1CCCCC1 | 92.2 | 91.5 | Dose-dependent effect | 79.6 | 68.4 | 89.8 | 
COc1ccc(/C=C/C=C/C(=O)N2CCCCC2)cc1OC | 80.1 | 78.9 | Dose-dependent effect | 67.5 | 43.4 | 73.9 | 
O=C(/C=C/C=C/c1ccc(OC2CCCC2)cc1)N1CCCCC1 | 72.2 | 69.7 | Dose-dependent effect | 61.7 | 57.6 | 63.2 | 
CN(C)c1ccc(/C=C/C=C/C=C/C(=O)N2CCCCC2)cc1 | 59.9 | 57.2 | Dose-dependent effect | 56.2 | 37.2 | 56.8 | 
CC(=O)Oc1ccc(/C=C/C=C/C(=O)N2CCCCC2)cc1 | 80.1 | 78.1 | Dose-dependent effect | 71.4 | 70.3 | 75.3 | 
CN(C)c1ccc(/C=C/C=C/C(=O)N2CCCCC2)cc1 | 97.9 | 97.7 | Dose-dependent effect | 96.6 | 95.5 | 97.3 | inhibition (L-428 [21]): inactive; inhibition (L-428 [19]): inactive; inhibition (L-428 [22]): inactive; IC50 (A549 [7]): 69.1 µg/mL (≈ 243 µM); Activity (L-428 [10]): Dose-dependent effect; IC50 (L-428 [10]): 0.39 µg/mL (≈ 1.37 µM); inhibition (L-428 [23]): inactive; Activity (A549 [24]): Active; inhibition (L-428 [25]): inactive; inhibition (L-428 [20]): inactive
O=C(/C=C/C=C/C=C/c1ccc2c(c1)OCO2)N1CCCCC1 | 71.2 | 71 | Dose-dependent effect | 56.6 | 34 | 65.8 | 
COc1ccc(/C=C/C=C/C=C/C(=O)N2CCCCC2)cc1 | 51.8 | 50.7 | Dose-dependent effect | 34 | 26.4 | 44.8 | 
